Laboratory results published in ChEMBL document CHEMBL2157863, “Synthesis and evaluation of novologues as C-terminal Hsp90 inhibitors with cytoprotective activity against sensory neuron glucotoxicity” (J Med Chem, 2012).
Active and inactive are the calls of the source. The calls are words filed in the database; no cut-off is given here.

Assays:
[1] = Cytoprotective activity against glucotoxicity in Sprague-Dawley rat DRG neurons assessed as cell viability at 1 uM by calcein-AM assay; assay type: functional; details: DRG neuron, read-out: Activity
Procedure, shortened: (§1)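 Dorsal root ganglion neurons came from embryonic day 15–18 Sprague Dawley rats. They were trypsin-dissociated and grown on collagen in Neurobasal medium with 25 mM glucose, B-27 and 50 ng/ml NGF. Fluorodeoxyuridine and cytosine arabinoside were given for 2 days. On day 3, neurons received compound plus 20 mM excess glucose (45 mM total) for 4 h. Viability was read with 2 μM calcein AM, 30 min at 37°C, ex 485/em 520 nm, normalized to well protein.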

[2] = biological target: T1, Heat shock protein HSP90 (Homo sapiens) (UniProt P07900+P08238); test: Inhibition of HSP90 in human MCF7 cells assessed as degradation of Akt up to 5 uM after 24 hrs by immunoblot analysis; assay type: cell-based
Procedure, shortened: (§2)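 MCF7 cells were exposed to compound for 24 h. Lysates were immunoblotted for the Hsp90 clients Her2, Raf and Akt, with β-actin as loading control. Geldanamycin at 500 nM served as the positive control for client degradation.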

[3] = Ratio of KU-32 ED50 to compound ED50 for cytoprotective activity against glucotoxicity in Sprague-Dawley rat DRG neurons; assay type: functional, DRG neuron
DRG neuron = test: Induction of HSP70 protein expression in Sprague-Dawley rat DRG neurons at 10 to 1000 nM; assay type: functional
Procedure, shortened: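 Rat embryonic DRG neurons were preincubated overnight with 10–1000 nM compound or DMSO, then exposed to 4 h hyperglycemia. Hsp70 and β-actin were measured by immunoblot. Band intensity of Hsp70 was normalized to β-actin and expressed as fold of control.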

[4] = Cytoprotective activity against glucotoxicity in Sprague-Dawley rat DRG neurons assessed as cell viability by calcein-AM assay; assay type: functional; details: DRG neuron; procedure, shortened: as §1
Nucleic Acid [5] = test: Activation of human HSP70 promoter transfected in rat 50B11 cells at 10 to 1000 nM after 16 hrs by luciferase reporter gene assay; assay type: cell-based
Procedure, shortened: (§3)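 50B11 immortalized sensory neurons were grown in DMEM with 25 mM glucose, 10% FCS and 5 μg/ml blasticidin. They were lipofected with a luciferase reporter driven by the human Hsp70 promoter, which carries two heat shock elements. Cells were re-seeded after 24 h and exposed to compound for 16 h. Luciferase in lysates was normalized to total protein per well, with triplicate wells in at least three experiments.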

[6] = biological target: T1, Heat shock protein HSP90 (Homo sapiens); test: Inhibition of HSP90 in human MCF7 cells assessed as degradation of Raf up to 5 uM after 24 hrs by immunoblot analysis; assay type: cell-based; procedure, shortened: as §2
[7] = biological target: T1, Heat shock protein HSP90 (Homo sapiens); test: Inhibition of HSP90 in human MCF7 cells assessed as degradation of Her2 up to 5 uM after 24 hrs by immunoblot analysis; assay type: cell-based; procedure, shortened: as §2
Nucleic Acid [8] = test: Activation of human HSP70 promoter transfected in rat 50B11 cells at 1 uM after 16 hrs by luciferase reporter gene assay; assay type: cell-based; procedure, shortened: as §3

Compound | viability at 1 µM [1] [%] | also measured
CO[C@@H]1[C@@H](O)[C@@H](O)[C@H](Oc2ccc(C3CC=CCC3NC(C)=O)c(-c3cccc(F)c3)c2)OC1(C)C (mixture of isomers) | 78 | 
CO[C@@H]1[C@@H](O)[C@@H](O)[C@H](Oc2ccc(CCNC(C)=O)c(-c3ccc(F)cc3)c2)OC1(C)C | 75 | 
CO[C@@H]1[C@@H](O)[C@@H](O)[C@H](Oc2ccc(CCNC(C)=O)c(-c3cccc(F)c3)c2)OC1(C)C [CEMDOMESPIB] | 95 | inhibition [2]: inactive; Ratio ED50 [3]: 14; Activity (DRG neuron): Active; EC50 [4]: 13 nM; Activity (Nucleic Acid [5]): Active; inhibition [6]: inactive; inhibition [7]: inactive
CO[C@@H]1[C@@H](O)[C@@H](O)[C@H](Oc2ccc(CCNC(C)=O)c(-c3ccccc3Cl)c2)OC1(C)C | 71 | 
CO[C@@H]1[C@@H](O)[C@@H](O)[C@H](Oc2ccc(CCNC(C)=O)c(-c3cccc(C(F)(F)F)c3)c2)OC1(C)C | 83 | EC50 [4]: 188 nM
CO[C@@H]1[C@@H](O)[C@@H](O)[C@H](Oc2ccc(CCNC(C)=O)c(-c3ccc4c(c3)OCO4)c2)OC1(C)C | 83 | Activity (DRG neuron): inactive; EC50 [4]: 18.4 nM; Activity (Nucleic Acid [5]): inactive
CO[C@@H]1[C@@H](O)[C@@H](O)[C@H](Oc2ccc(CCNC(C)=O)c(-c3ccncc3)c2)OC1(C)C | 81 | 
CO[C@@H]1[C@@H](O)[C@@H](O)[C@H](Oc2ccc(CCNC(C)=O)c(-c3cccnc3)c2)OC1(C)C | 61 | 
CO[C@@H]1[C@@H](O)[C@@H](O)[C@H](Oc2ccc(CCNC(C)=O)c(-c3cccc(C)c3)c2)OC1(C)C | 82 | 
CO[C@@H]1[C@@H](O)[C@@H](O)[C@H](Oc2ccc(CCNC(C)=O)c(-c3ccccc3SC)c2)OC1(C)C | 83 | EC50 [4]: 384 nM
CO[C@@H]1[C@@H](O)[C@@H](O)[C@H](Oc2ccc3cc(NC(C)=O)c(=O)oc3c2C)OC1(C)C | 86 | Activity (DRG neuron): Active; EC50 [4]: 240 nM; Activity (Nucleic Acid [5]): Active
COc1ccccc1-c1cc(O[C@@H]2OC(C)(C)[C@H](OC)[C@@H](O)[C@H]2O)ccc1CCNC(C)=O | 92 | Activity (Nucleic Acid [8]): Active
COc1cccc(-c2cc(O[C@@H]3OC(C)(C)[C@H](OC)[C@@H](O)[C@H]3O)ccc2CCNC(C)=O)c1 | 78 | 
CO[C@@H]1[C@@H](O)[C@@H](O)[C@H](Oc2ccc(CCNC(C)=O)c(-c3ccc(O)cc3)c2)OC1(C)C | 67 | 
CO[C@@H]1[C@@H](O)[C@@H](O)[C@H](Oc2ccc(CCNC(C)=O)c(-c3ccc(C(F)(F)F)cc3)c2)OC1(C)C | 74 | 
CO[C@@H]1[C@@H](O)[C@@H](O)[C@H](Oc2ccc(CCNC(C)=O)c(-c3ccccc3)c2)OC1(C)C | 76 | 
CO[C@@H]1[C@@H](O)[C@@H](O)[C@H](Oc2ccc(CCNC(C)=O)c(-c3cccc(CN4CCOCC4)c3)c2)OC1(C)C | 83 | 
CO[C@@H]1[C@@H](O)[C@@H](O)[C@H](Oc2ccc(C3CC=CCC3NC(C)=O)c(-c3cccc(C(F)(F)F)c3)c2)OC1(C)C (mixture of isomers) | 69 | 
CO[C@@H]1[C@@H](O)[C@@H](O)[C@H](Oc2ccc(CCNC(C)=O)c(-c3cccc(Cl)c3)c2)OC1(C)C | 90 | 
